According to ChEMBL document CHEMBL4396897, “Potent 5-Cyano-6-phenyl-pyrimidin-Based Derivatives Targeting DCN1-UBE2M Interaction” (J Med Chem, 2019):
Activity calls are given as the source filed them. The calls are words filed in the database; no cut-off is given here.

Experiments:
[1] = tested on: NCI-H1975; test: Induction of apoptosis in human NCI-NCI-H1975 cells assessed as necrotic cells at 10 uM after 48 hrs by Annexin V-FITC/propidium iodide staining based flow cytometry (reference value: 0.94%); assay type: functional
[2] = target: DCN1-like protein 2 (Homo sapiens, UniProt Q6PH85); test: Binding affinity to N-terminal GST tagged recombinant DCN2 (unknown origin) (62 to 259 residues) expressed in Escherichia coli BL21(DE3) assessed as reduction in DCN1-FAM-labelled N-terminal acetylated UBE2M (1 to 21 residues) protein-protein interaction after 30 mins by HTRF assay
Procedure, shortened: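 HTRF competition: 5nM GST-tagged DCN (1-5) and 5nM AcUBE2M1-21-biotin peptide, with streptavidin-XL665 and anti-GST cryptate, in 100mM phosphate buffer pH 6.5 with 0.02% Tween-20. Cocktail pre-incubated 30min at room temperature, compound added, then 30min more. Excitation 320nm, emission 615/665nm. Ki from three independent repeats, mean ± SD.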

[3] = tested on: PC-9; test: Induction of apoptosis in human PC9 cells assessed as necrotic cells at 10 uM after 48 hrs by Annexin V-FITC/propidium iodide staining based flow cytometry (reference value: 1.34%); assay type: functional
Procedure, shortened: (§1)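 PC9 cells seeded in 6-well plates (1~2×10^6 cells/mL), incubated overnight, then exposed to 0, 2.5, 5 or 10µM compound for 48h. Harvested cells stained with Annexin-V-FITC/PI for 30 min and analysed by flow cytometry. Three individual experiments; means ± SD.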

[4] = tested on: PC-9; test: Effect on NRF2 accumulation in human PC9 cells transfected with DCN1 siRNA3 by densitometric method; assay type: functional, cell-based
Procedure, shortened: (§2)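 H1975 or PC9 cells seeded in 6-well plates for 16-24h, transfected with DCN1 siRNA#3 by lipofection, with or without compound, and collected three days later. Western blot for Cullin3, DCN1, NRF2, HO-1 and NQO1, with densitometry normalized to GAPDH. Three individual experiments, means ± SD.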

[5] = tested on: A549; test: Induction of apoptosis in human A549 cells assessed as late apoptotic cells at 10 uM after 48 hrs by Annexin V-FITC/propidium iodide staining based flow cytometry (reference value: 2.61%); assay type: functional
[6] = tested on: NCI-H1975; test: Effect on NRF2 accumulation in human NCI-H1975 cells transfected with DCN1 siRNA3 by densitometric method; assay type: functional, cell-based; procedure, shortened: as §2
[7] = tested on: NCI-H1975; test: Induction of apoptosis in human NCI-NCI-H1975 cells assessed as late apoptotic cells at 10 uM after 48 hrs by Annexin V-FITC/propidium iodide staining based flow cytometry (reference value: 0.46%); assay type: functional
[8] = tested on: A549; test: Induction of apoptosis in human A549 cells assessed as necrotic cells at 2.5 uM after 48 hrs by Annexin V-FITC/propidium iodide staining based flow cytometry (reference value: 0.88%); assay type: functional
[9] = tested on: A549; test: Induction of apoptosis in human A549 cells assessed as late apoptotic cells at 2.5 uM after 48 hrs by Annexin V-FITC/propidium iodide staining based flow cytometry (reference value: 2.61%); assay type: functional
[10] = tested on: NCI-H1975; test: Effect on HO-1 accumulation in human […] cells transfected with DCN1 siRNA3 by densitometric method; assay type: functional, cell-based; procedure, shortened: as §2
[11] = tested on: PC-9; test: Induction of apoptosis in human PC9 cells assessed as viable cells at 5 uM after 48 hrs by Annexin V-FITC/propidium iodide staining based flow cytometry (reference value: 95.7%); assay type: functional; conditions: PC-9, 48 h, read-out: Activity; procedure, shortened: as §1
[12] = tested on: NCI-H1975; test: Antiproliferative activity against human NCI-NCI-H1975 by MTT assay; assay type: functional, cell-based; conditions: TDE = time-dependent effect
[13] = target: T1, DCN1-like protein 1 (Homo sapiens, UniProt Q96GG9); test: Binding affinity to N-terminal His6-tagged recombinant human DCN1 expressed in Escherichia coli BL21-AI assessed as reduction in DCN1-FAM-labelled N-terminal acetylated UBE2M (1 to 12 residues) protein-protein interaction after 30 mins by fluorescence polarization competitive binding assay
[14] = tested on: MCF7; test: Antiproliferative activity against human MCF7 after 72 hrs by MTT assay; assay type: functional, cell-based; conditions: MCF7, 72 h
Procedure, shortened: (§3)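 MTT viability assay: cells seeded at 2~5×10^3 per well, exposed to serial dilutions of compound for 72h, then MTT (5 mg/mL in PBS) added for 4h at 37°C. Formazan dissolved in DMSO and read at 490nm. IC50 reported as mean ± SD of three independent experiments.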

[15] = tested on: NCI-H1975; test: Induction of apoptosis in human NCI-NCI-H1975 cells assessed as necrotic cells at 2.5 uM after 48 hrs by Annexin V-FITC/propidium iodide staining based flow cytometry (reference value: 0.94%); assay type: functional
[16] = tested on: PC-9; test: Induction of apoptosis in human PC9 cells assessed as viable cells at 2.5 uM after 48 hrs by Annexin V-FITC/propidium iodide staining based flow cytometry (reference value: 95.7%); assay type: functional; conditions: PC-9, 48 h, read-out: Activity; procedure, shortened: as §1
[17] = tested on: NCI-H1975; test: Induction of apoptosis in human NCI-NCI-H1975 cells assessed as viable cells at 2.5 uM after 48 hrs by Annexin V-FITC/propidium iodide staining based flow cytometry (reference value: 96.1%); assay type: functional; conditions: NCI-H1975, 48 h, read-out: Activity
[18] = tested on: L02; test: Antiproliferative activity against human L02 after 72 hrs by MTT assay; assay type: cell-based; conditions: l02, 72 h; procedure, shortened: as §3
[19] = tested on: NCI-H1975; test: Induction of apoptosis in human NCI-NCI-H1975 cells assessed as necrotic cells at 5 uM after 48 hrs by Annexin V-FITC/propidium iodide staining based flow cytometry (reference value: 0.94%); assay type: functional
[20] = tested on: NCI-H1975; test: Inhibition of colony formation in human […] cells after 7 days by crystal violet staining based microscopic analysis; assay type: functional, cell-based
Procedure, shortened: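 H1975, PC9 and A549 cells seeded at 1×10^3 cells per well and cultured overnight, then given fresh medium with compound at 0, 0.625, 1.25, 2.5, 5 or 10μM for 7 days. Cells fixed, stained with 0.1% crystal violet and imaged by microscopy; dye then dissolved and read on a plate reader. Three experiments; means ± SD.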

[21] = tested on: SMMC-7721; test: Antiproliferative activity against human SMMC7721 after 72 hrs by MTT assay; assay type: functional, cell-based; conditions: SMMC-7721, 72 h; procedure, shortened: as §3
[22] = tested on: PC-9; test: Induction of apoptosis in human PC9 cells assessed as late apoptotic cells at 5 uM after 48 hrs by Annexin V-FITC/propidium iodide staining based flow cytometry (reference value: 1.57%); assay type: functional
[23] = tested on: NCI-H1975; test: Induction of apoptosis in human NCI-NCI-H1975 cells assessed as early apoptotic cells at 2.5 uM after 48 hrs by Annexin V-FITC/propidium iodide staining based flow cytometry (reference value: 2.47%); assay type: functional
[24] = tested on: A549; test: Induction of apoptosis in human A549 cells assessed as early apoptotic cells at 10 uM after 48 hrs by Annexin V-FITC/propidium iodide staining based flow cytometry (reference value: 3.63%); assay type: functional
[25] = target: T1, DCN1-like protein 1; test: Binding affinity to N-terminal GST tagged recombinant human DCN1 (58 to 259 residues) expressed in Escherichia coli BL21(DE3) assessed as reduction in DCN1-FAM-labelled N-terminal acetylated UBE2M (1 to 21 residues) protein-protein interaction after 30 mins by HTRF assay
[26] = tested on: A549; test: Induction of apoptosis in human A549 cells assessed as late apoptotic cells at 5 uM after 48 hrs by Annexin V-FITC/propidium iodide staining based flow cytometry (reference value: 2.61%); assay type: functional

T1 sequence (Q96GG9 whole entry, the tested form may be a part): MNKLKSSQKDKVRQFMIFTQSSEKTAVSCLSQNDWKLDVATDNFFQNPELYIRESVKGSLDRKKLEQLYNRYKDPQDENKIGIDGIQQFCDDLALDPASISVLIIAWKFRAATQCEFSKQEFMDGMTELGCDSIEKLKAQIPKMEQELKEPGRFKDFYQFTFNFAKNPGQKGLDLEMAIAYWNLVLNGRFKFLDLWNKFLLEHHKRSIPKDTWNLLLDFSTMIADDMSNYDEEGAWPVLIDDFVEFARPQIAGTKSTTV
Sequence of DCN1-like protein 2 (Q6PH85 whole entry, the tested form may be a part): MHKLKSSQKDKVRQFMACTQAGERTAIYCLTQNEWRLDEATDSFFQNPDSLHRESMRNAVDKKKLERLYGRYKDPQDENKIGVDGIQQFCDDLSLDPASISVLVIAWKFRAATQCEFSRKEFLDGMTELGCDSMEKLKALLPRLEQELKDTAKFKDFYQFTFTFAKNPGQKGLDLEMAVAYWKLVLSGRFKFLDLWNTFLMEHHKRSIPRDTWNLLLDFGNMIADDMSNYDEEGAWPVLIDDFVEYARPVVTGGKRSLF

Structure (SMILES): C#CCSc1nc(Sc2nccs2)c(C#N)c(-c2ccc(C)cc2)n1
- Activity [1]: 2.74%
- Ki [2]: 66.2 nM
- Activity [3]: 17.4%
- Activity [4]: inactive
- Activity [5]: 81.1%
- Activity [6]: inactive
- Activity [7]: 46.9%
- Activity [8]: 1.22%
- Activity [9]: 10.3%
- Activity [10]: inactive
- viability at 5 µM [11]: 63.8%
- Activity [12]: Tde
- IC50 [13]: 26.9 nM
- Ki [13]: 20.8 nM
- IC50 [14]: 2200 nM
- Activity [15]: 1.35%
- viability at 2.5 µM [16]: 69.3%
- viability at 2.5 µM [17]: 80%
- Activity [18]: Non-Toxic
- Activity [19]: 4.92%
- inhibition [20]: Dose-dependent effect
- IC50 [21]: 2450 nM
- Activity [22]: 22.7%
- Activity [23]: 9.47%
- Activity [24]: 2.52%
- IC50 [25]: 15.7 nM
- Ki [25]: 13.7 nM
- Activity [26]: 31.6%
